# Source: PubChem BioAssay (several laboratories)
# ABCG2 block – inhibitors of human ABCG2 transporter, ABCB1 counter-screen | Q9UNQ0 | IgMXP3 cells, JC-1 efflux, flow cytometry | inhibition, % at 6.6 µM | 190,000 compounds, 0.1% hits | AID 1325;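 active = inhibition above 80%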;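 note: 0% = DMSO and 100% = nicardipine control wells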
#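 Incubation: cells with compound and JC-1, 10 min at 25 °C, rotating, no wash / Test system: IgMXP3 (ABCG2) plus far-red-tagged CCRF-Adr (ABCB1) cells / Compound dosing: one concentration, 6.6 µM final / Also added: JC-1 fluorescent substrate / Evaluation: efflux inhibition in percent versus controls / Detection: flow cytometry, 530 nm JC-1 signal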
# RAM inhibit – yeast RAM network inhibition; S. cerevisiae dse1pr::URA3 reporter, 5-FOA growth OD615, 2 d; analog-sensitive cbk1-as2 kinase mutant strain; inhibition, % at 50 µM; 190,000 compounds, 1.8% hits;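 active = inhibition above a set limit, 3 SD over mean compound inhibition, cut at about 8.4% in these data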;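 note: 0% = DMSO-only wells with no growth and 100% = 10 µM 1-NA-PP1 full growth; inhibition rescues growth on 5-FOA so higher OD means more RAM inhibition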
# WT yeast gro inh – growth inhibition of WT yeast, mitochondrial fusion screen; mitochondrial fusion phenotypic screen, WT strain; inhibition, % at 10 µM; 190,000 compounds, 2.1% hits; AID 1362; in the data active = inhibition above about 58%; tested in S. cerevisiae
# Lmaj promast – Leishmania major promastigote growth inhibition; Leishmania major promastigotes, resazurin fluorescence viability; inhibition, % at 10 µM; 200,000 compounds, 9% hits; in the data active = inhibition above about 50%;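 note: promastigotes grown with compound for 44 hours at 28 °C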
# ABCB1 inh – human ABCB1 inhibition, ABCG2 as counter-screen | CCRF-Adr cells, JC-1 efflux, flow cytometry | AID 1326 | 190,000 compounds, 0.067% hits | inhibition, % at 6.6 µM; in the data active = inhibition above about 40%;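 note: 0% = vehicle and 100% = reference inhibitor; higher value means more JC-1 retained so stronger ABCB1 efflux block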
# The depositor's hits bear a star. Hits are enriched below; roughly 12% of the tested compounds scored in any of these assays.
SMILES,ABCG2 block,RAM inhibit,WT yeast gro inh,Lmaj promast,ABCB1 inh
O=C(Nc1cccc(-n2cnnn2)c1)c1ccco1,0.6,1.5,2.7,94.9*,0.0
Cc1ccc(C2CC(c3ccc(Cl)cc3)=NNC2=O)cc1 (stereo not drawn),2.4,-1.6,12.8,1.6,0.6
CSCc1ccc(C(=O)NCc2ccc(F)cc2)cc1,3.6,-0.4,-0.1,56.0*,1.0
CCOC(=O)CC(NC(=O)c1cccc2c1C(=O)N(Cc1cccnc1)C2)c1ccc(OC(C)C)cc1 (stereo not drawn),13.7,2.9,0.1,40.3,29.3
CCCCCOc1ccc(CSc2n[nH]c(C)n2)cc1,12.6,0.2,79.8*,7.0,-0.8
Cc1cccc(C)c1NC(=O)Cn1nnc(-c2ccc(CN3CCC(C)CC3)cc2)n1,2.7,4.6,-5.3,21.8,1.4
CN(C)CCCNC(NC(=O)c1cccs1)C(Cl)(Cl)Cl (stereo not drawn),-2.1,0.1,7.8,-7.0,-0.6
Cc1cc(S(=O)(=O)Nc2ccc3ccccc3c2)c(C)s1,1.5,9.2*,32.1,6.7,0.3
CC(=O)Nc1ccc(Nc2nc(C)c([N+](=O)[O-])c(Nc3ccccc3)n2)cc1,14.0,8.1,12.7,91.2*,1.9
O=C(COC(=O)c1cccs1)Nc1ccccc1C(F)(F)F,10.1,0.6,-3.2,-0.8,-1.0
C[N+]1(C2CCC3CCCC2C3O)CCCCC1 (stereo not drawn),-0.5,0.4,3.1,-1.1,-0.4
CCOc1cc(C2C3=C(CC(C)(C)CC3=O)OC3=C2C(=O)CC(C)(C)C3)cc([N+](=O)[O-])c1O,3.5,1.7,-2.6,2.6,2.1
COc1cccc(N2CCN(CC(=O)c3c[nH]c4ccc(OC)cc34)CC2C)c1 (stereo not drawn),3.4,0.4,3.6,73.2*,0.4
CN(C)CCNCc1ccc(OC2CCCC2)cc1,-0.1,0.0,-20.0,50.1*,0.2
CCCNCc1cc(OC)c(OCC(=O)NCCc2ccccc2)cc1Br,-1.0,0.9,-11.5,55.3*,0.5
O=C(Nc1ccc(Cl)cc1)N1CCSc2ccccc21,-0.2,3.0,41.9,90.3*,-0.1
O=C(NCCCn1ccnc1)c1sc2cccc(F)c2c1Cl,10.9,0.6,-9.2,77.8*,1.5
Cc1c(C(=O)Nc2ccc(Cc3ccncc3)cc2)cccc1[N+](=O)[O-],4.3,1.8,13.3,96.0*,4.0
O=C(CCCn1cnc([N+](=O)[O-])n1)Nc1ccc(Cl)c(Cl)c1,7.0,3.1,-9.3,96.8*,0.5
CCOC(=O)CC(=O)CSc1nc(-c2cccnc2)ccc1C#N,6.0,2.3,14.2,1.5,0.6
COc1ccc(-c2c[n+]3c4n2CCCCC4=C(c2ccc(Br)cc2)C3)cc1,1.8,-0.8,-7.0,100.0*,0.7
COC(=O)c1cn(N(C)c2ncc(C(F)(F)F)cc2Cl)c(=O)c2ccccc12,3.6,3.8,71.9*,1.3,0.6
CC(c1nccs1)N(C)c1nc2nonc2nc1N(C)C (stereo not drawn),0.4,2.2,-0.3,-5.3,0.2
COCCNc1nc(-c2cc(C)c(C)cc2C)cs1,9.2,0.7,17.9,3.7,1.0
COc1ccc(Cn2nc(C)n(N(C)c3ncc(C(F)(F)F)cc3Cl)c2=O)cc1,3.3,-0.7,-7.0,98.7*,0.9
SMILES,ABCG2 block,RAM inhibit,WT yeast gro inh,Lmaj promast,ABCB1 inh
Cc1cccc(C(=O)NCC(=O)N2CC(=O)Nc3ccccc32)c1,1.6,1.6,-6.5,-2.7,0.7
O=[N+]([O-])c1ccc(/C=N/n2c(CO)nc3ccccc32)s1,50.3,1.8,11.1,100.5*,0.7
O=C(NCc1ccco1)c1ccc(Cl)c(S(=O)(=O)Nc2ccccc2)c1,6.7,0.3,-3.5,9.0,2.6
CCOCCCNC(=O)/C(C#N)=C/c1ccc(Cl)c([N+](=O)[O-])c1,15.1,3.5,16.0,100.1*,0.7
O=C(NCC1CCCO1)c1cc2c(=O)[nH]c3ccccc3c2s1 (stereo not drawn),17.2,2.4,-0.9,4.5,1.2
COc1ccc(C2CC(c3cccs3)=NN2c2nc(-c3ccccc3)cs2)cc1OC (stereo not drawn),0.9,7.8,-6.9,1.2,0.4
Cc1csc(=Nc2cccnc2)n1CC1CCCCC1,10.8,1.7,73.2*,2.7,0.6
COc1ccc(CSc2ncnc3sccc23)cc1F,4.2,-0.7,31.0,0.1,0.6
Cc1ccccc1OCCNc1cc(N2CCNCC2)ccc1[N+](=O)[O-],3.8,1.2,32.9,100.3*,1.0
COc1ccc(/C=N/NC(=O)c2ccc(O)cc2O)cc1CSc1ccccn1,-4.9,1.0,-0.9,-11.5,-1.3
O=C(NCCC1=CCCCC1)c1cc(-c2ccccn2)nc2ccccc12,7.7,8.0,8.8,0.5,2.0
O=C1c2cc(N3CCCC3)c([N+](=O)[O-])cc2C(=O)N1c1ccccc1,4.3,5.7,5.4,59.8*,0.0
CCOC(=O)Cn1c(=NC(=O)C2COc3ccccc3O2)sc2cc(S(N)(=O)=O)ccc21 (stereo not drawn),-2.1,4.8,-9.0,-1.1,-0.3
Clc1cccc(-c2ccc(/C=N/n3cnnc3)o2)c1Cl,10.9,2.0,50.2,5.5,0.7
COCCCNC(=O)c1oc2ccc(S(=O)(=O)N(C)C3CCCCC3)cc2c1C,43.5,2.3,-5.7,97.4*,2.8
Cc1cc(N2CC(C)OC(C)C2)nc2ccccc12 (stereo not drawn),7.8,2.9,-11.1,9.1,0.8
Clc1cc(Br)ccc1OCCCNCc1ccccc1,15.6,0.8,90.5,99.2*,6.7
CC(C)(C)c1ccc(NC(=S)NCc2cccs2)cc1,7.4,-0.5,-6.5,14.3,0.7
O=C(NNC(=O)c1ccccc1Br)c1ccc(SCC2CCCO2)c([N+](=O)[O-])c1 (stereo not drawn),2.9,4.3,-8.1,-9.5,0.4
CCCC(c1nnnn1CS(=O)(=O)c1ccc(C)cc1)N1CCN(CC)CC1 (stereo not drawn),1.8,0.5,8.9,-2.4,0.7
Cc1c(NC(=O)CSc2nc3c(cnn3-c3ccccc3)c(=O)[nH]2)c(=O)n(-c2ccccc2)n1C,2.1,11.2*,4.1,-8.2,2.2
CC(NC(=O)c1ccccc1)C(c1cccs1)N1CCOCC1 (stereo not drawn),0.2,0.5,-14.1,-2.6,0.2
CCOc1ccc(/C=C/C(=O)NCCc2ccc(OC)c(OC)c2)cc1,4.7,3.3,-3.2,-0.7,1.2
O=C(Nc1ccccc1-c1ccccc1)C12CC3CC(CC(C3)C1)C2,1.0,5.9,9.3,88.5*,0.2
COc1cc(CNCCSc2nnnn2C)cc(Br)c1OCc1ccc(F)cc1,10.2,0.5,-28.2,95.0*,1.5
COc1ccc(/C=C/CN2CCN(Cc3ccccc3)C(CCO)C2)cc1 (stereo not drawn),1.9,-0.5,0.4,32.5,1.2
CCCC(C)C(=O)OCC(=O)Nc1ccc(Br)cc1 (stereo not drawn),27.6,0.2,9.6,7.6,0.9
Cc1cc(NC(=O)CN(C)S(=O)(=O)c2cccc(Cl)c2)no1,0.0,0.2,-8.3,0.0,0.0
COc1ccc(-n2nc(C#N)c(Cl)cc2=O)cc1,3.5,-1.4,67.2*,99.5*,1.0
Cc1cccc(C(=O)Nc2ccc(C(=O)/C=C/c3cccnc3)cc2)c1,-4.7,1.3,9.6,100.5*,0.1
